The values that follow come from ChEMBL document CHEMBL3580529, “Limonoids with Anti-HIV Activity from Cipadessa cinerascens” (J Nat Prod, 2015).

Series [1] deals with Human immunodeficiency virus 1. Put plainly: Antiviral activity against HIV1 NL4-3 infected in human MT4 cells assessed as inhibition of virus-induced cytopathic effect incubated for 3 to 4 days by MTT assay. Type of series: functional, organism-based. The settings on record: Human immunodeficiency virus 1, NL4-3, MT4. The essentials:
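MT-4 cells seeded with serial compound dilutions, then infected with HIV-1 NL4-3 at final MOI 0.03; 37 °C, 5% CO2, humidified, 3 or 4 days. MTT (5 mg/mL in PBS) added for 3 h, cells lysed in 10% Triton X-100/acidified 2-propanol, absorbance 570 nm. EC50 = concentration giving 50% protection against HIV-induced cytopathic effect.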
For orientation: Damage to the host cells serves as the signal in cytopathic effect assays.

Series [2] can be described thus: Selectivity index, ratio of CC50 against human MT4 cells to EC50 for HIV1 NL4-3 infected in human MT4 cells. The series is classed as toxicity, cell-based. The settings on record: MT4 cells (CC50) and HIV1 NL4-3 infected MT4 cells (EC50). The essentials:
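SI calculated as CC50 (MT-4 cytotoxicity, MTT read-out) divided by EC50 (protection of MT-4 cells from HIV-1 NL4-3 cytopathic effect, MOI 0.03), both from parallel 3–4 day assays at 37 °C.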

The nature of series [3]: Cytotoxicity against human MT4 cells assessed as reduction in cell viability incubated for 3 to 4 days by MTT assay. Type of series: cell-based. In short, it runs like this: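 Serially diluted compounds on MT-4 cells, 37 °C, 5% CO2, humidified, 3 or 4 days; viability by MTT (5 mg/mL in PBS, 3 h), formazan solubilized with 10% Triton X-100 in acidified 2-propanol, read at 570 nm. CC50 = concentration killing 50% of MT-4 cells.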

Regarding `COC(=O)C[C@H]1C(C)(C)[C@H](O)[C@H](O)[C@@H]2OC3=C(C)C4=CC(=O)O[C@@H](c5ccoc5)[C@]4(C)[C@@H](O)[C@@H]3[C@@]21C`, the EC50 (usually the midpoint of the concentration-response curve) in series [1] was greater than 100 µM.

As to `C=C1[C@H]2C(=O)[C@@]3(C)[C@@H](O[C@@]14CC(=O)O[C@@H](c1ccoc1)[C@]4(C)[C@H]2OC(C)=O)[C@@H](O)[C@@H](OC(C)=O)C(C)(C)[C@@H]3CC(=O)OC`, in series [1], the EC50 is greater than 100 µM. On the same count and under the same terms, next, `COC(=O)C[C@H]1C(C)(C)[C@H](OC(C)=O)C[C@@H]2O[C@]34CC(=O)O[C@@H](c5ccoc5)[C@]3(C)[C@@H](O)[C@@H](C(=O)[C@@H]4C)[C@@]21C`: greater than 100 µM. Same read-out and setting: to `C=C1[C@@H]2C[C@@]3(C)[C@H](C4=C[C@@H](O)OC4=O)OC(=O)C[C@]13O[C@H]1C[C@@H](OC(C)=O)C(C)(C)[C@H](CC(=O)OC)[C@@]1(C)C2=O` belongs greater than 100 µM; to `COC(=O)C[C@H]1C(C)(C)[C@H](O)[C@H](O)[C@@H]2OC3=C(C)C4=CC(=O)O[C@@H](c5ccoc5)[C@]4(C)C[C@@H]3[C@@]21C`, greater than 100 µM.

Consider `Cc1ccnc2c1NC(=O)c1cccnc1N2C1CC1` [NEVIRAPINE], for which the EC50 in series [1] worked out at 0.1 µM. The selectivity ratio in series [2] was greater than 833.

For `COC(=O)C[C@H]1C(C)(C)[C@H](OC(C)=O)[C@H](O)[C@@H]2OC3=C(C)C4=CC(=O)O[C@@H](c5ccoc5)[C@]4(C)[C@@H](O)[C@@H]3[C@@]21C`, in series [1], the EC50 was greater than 100 µM.

For the compound `C=C1[C@H]2C(=O)[C@@]3(C)[C@@H](O[C@@]14CC(=O)O[C@@H](C1=C[C@@H](O)OC1=O)[C@]4(C)[C@H]2OC(C)=O)[C@@H](OC(C)=O)[C@@H](OC(C)=O)C(C)(C)[C@@H]3CC(=O)OC`, the EC50 in series [1] is greater than 100 µM.

With `C=C1[C@@H]2C[C@@]3(C)[C@H](c4ccoc4)OC(=O)C[C@]13O[C@H]1C[C@@H](O)C(C)(C)[C@H](CC(=O)OC)[C@@]1(C)C2=O`, the EC50 in series [1] is greater than 100 µM. Same read-out and setting: next, `COC(=O)C[C@H]1C(C)(C)[C@H](OC(C)=O)[C@H](OC(C)=O)[C@@H]2O[C@]34CC(=O)O[C@@H](c5ccoc5)[C@]3(C)[C@@H](O)[C@@H](C(=O)[C@@H]4C)[C@@]21C`: greater than 100 µM; `COC(=O)C[C@H]1C(C)(C)[C@H](OC(C)=O)[C@H](OC(C)=O)[C@@H]2O[C@]34CC(=O)O[C@@H](c5ccoc5)[C@]3(C)[C@@H](O)[C@@H](C(=O)[C@]4(C)O)[C@@]21C`: greater than 100 µM; `C=C1[C@H]2C(=O)[C@@]3(C)[C@@H](O[C@@]14CC(=O)O[C@@H](C1=C[C@@H](O)OC1=O)[C@]4(C)[C@H]2OC(C)=O)[C@@H](OC(C)=O)CC(C)(C)[C@@H]3CC(=O)OC`: greater than 100 µM.

In the case of `COC(=O)C[C@H]1C(C)(C)[C@H](OC(C)=O)[C@H](O)[C@@H]2O[C@]34CC(=O)O[C@@H](c5ccoc5)[C@]3(C)[C@@H](O)[C@@H](C(=O)[C@@H]4C)[C@@]21C`, the EC50 in series [1] was greater than 100 µM. Turning to `C=C1[C@H]2C(=O)[C@@]3(C)[C@@H](O[C@@]14CC(=O)O[C@@H](c1ccoc1)[C@]4(C)[C@H]2O)[C@@H](OC(C)=O)[C@@H](OC(C)=O)C(C)(C)[C@@H]3CC(=O)OC`, the EC50 in series [1] is greater than 100 µM.

`C=C1[C@H]2C(=O)[C@@]3(C)[C@@H](O[C@@]14CC(=O)O[C@@H](c1ccoc1)[C@]4(C)[C@H]2O)[C@@H](O)[C@@H](OC(C)=O)C(C)(C)[C@@H]3CC(=O)OC`: the EC50 in series [1] turned out to be 5.5 µM. Moreover, the selectivity ratio in series [2] is greater than 7.2. Also, the CC50 (usually the concentration that lowers cell viability or growth by half) in series [3] was greater than 40 µM. Turning to `COC(=O)C[C@H]1C(C)(C)[C@H](OC(C)=O)[C@H](OC(C)=O)[C@@H]2O[C@]34CC(=O)O[C@@H](c5ccoc5)[C@]3(C)[C@@H](O)[C@@H](C(=O)[C@@]4(C)O)[C@@]21C`, in series [1], the 50% effective concentration (EC50) is greater than 100 µM. For `CCC(C)C(O)C(=O)O[C@H]1[C@H](OC=O)[C@H]([C@@]2(C)[C@@H](OC(C)=O)CC(=O)O[C@](C)(COC(C)=O)[C@@H]2CC(=O)OC)C(COC)=C2[C@H](O)C[C@@H](c3ccoc3)[C@@]21C` (some centres not stated), the EC50 in series [1] is 6.1 µM. The selectivity ratio in series [2] is greater than 6.5. For the same compound, the CC50 in series [3] is greater than 40 µM.
